Format in all cases: nucleic-acid assay
The subject of experiment [1] is Nucleic Acid. Nature of the experiment: Binding affinity to DNA 5'-d GCG TAC AP CAT GCG-3' 3'-d CGC ATG C GTA CGC-5' assessed as melting temperature pretreated for 5 mins in presence of 50 mM NaCl. A digest of the protocol:
(§1)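 UV thermal denaturation at 260 nm used 4 µM duplex (AP = THF) with or without 20 µM ligand in 10 mM HEPES-NaOH pH 7.0, 50 mM NaCl. Samples were preheated 5 min at 80 °C, then slowly cooled. Melts ran 20–80 °C at 1 °C/min. Tm came from non-linear fitting; ΔTm = Tm(+) − Tm(−).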

In experiment [2] the test system is Nucleic Acid. Nature of the experiment: Binding affinity to DNA 5'-d GCG TAC AP CAT GCG-3' 3'-d CGC ATG G GTA CGC-5' assessed as equilibrium association constant by SPR analysis in presence of 50 mM NaCl. A digest of the protocol: (§2)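 SPR on BIACORE3000. Hairpin duplexes carrying the AP site (THF) opposite X were 5'-biotin-labelled and immobilized in HBS-N (pH 7.4, 150 mM NaCl). Binding was run in 10 mM HEPES-NaOH pH 7.0 with 50 mM NaCl at 25 °C. Ligand 0.05–2.00 µM was injected at 20 µl/min for 300 s, then 120 s dissociation. Ka came from steady-state affinity analysis with a one-site fit.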
Background: In SPR one partner is held on a chip, and binding of the other changes the refractive index at the surface.

Experiment [3] concerns Nucleic Acid. Nature of the experiment: Binding affinity to DNA 5'-d GCG TAC AP CAT GCG-3' 3'-d CGC ATG T GTA CGC-5' assessed as melting temperature pretreated for 5 mins in presence of 50 mM NaCl. A digest of the protocol: as §1
In experiment [4] the test system is Nucleic Acid. Nature of the experiment: Binding affinity to DNA 5'-d GCG TAC AP CAT GCG-3' 3'-d CGC ATG T GTA CGC-5' assessed as equilibrium association constant by SPR analysis in presence of 50 mM NaCl. In a few lines: as §2
Experiment [5] concerns Nucleic Acid. In words: Binding affinity to DNA 5'-d GCG TAC AP CAT GCG-3' 3'-d CGC ATG A GTA CGC-5' assessed as melting temperature pretreated for 5 mins in presence of 50 mM NaCl. A digest of the protocol: as §1
Experiment [6] concerns Nucleic Acid. In words: Binding affinity to DNA 5'-d GCG TAC AP CAT GCG-3' 3'-d CGC ATG A GTA CGC-5' assessed as equilibrium association constant by SPR analysis in presence of 50 mM NaCl. In a few lines:
as §2

In experiment [7] the test system is Nucleic Acid. Nature of the experiment: Binding affinity to DNA 5'-d GCG TAC AP CAT GCG-3' 3'-d CGC ATG C GTA CGC-5' assessed as equilibrium association constant by SPR analysis in presence of 50 mM NaCl. In a few lines:
as §2

The subject of experiment [8] is Nucleic Acid. In words: Binding affinity to DNA 5'-d GCG TAC AP CAT GCG-3' 3'-d CGC ATG G GTA CGC-5' assessed as melting temperature pretreated for 5 mins in presence of 50 mM NaCl. In a few lines:
as §1

The test system of experiment [9] is Nucleic Acid. Nature of the experiment: Binding affinity to DNA 5'-d GCG TAC AP CAT GCG-3' 3'-d CGC ATG T GTA CGC-5' assessed as melting temperature pretreated for 5 mins in presence of 100 mM NaCl. In a few lines: (§3)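 UV thermal denaturation at 260 nm used 4 µM duplex (AP = THF) with or without 20 µM ligand in 10 mM HEPES-NaOH pH 7.0, 100 mM NaCl. Samples were preheated 5 min at 80 °C, then slowly cooled. Melts ran 20–80 °C at 1 °C/min. Tm came from non-linear fitting; ΔTm = Tm(+) − Tm(−).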

For experiment [10], the system named is Nucleic Acid. In words: Binding affinity to DNA 5'-d GCG TAC AP CAT GCG-3' 3'-d CGC ATG G GTA CGC-5' assessed as melting temperature pretreated for 5 mins in presence of 100 mM NaCl. In a few lines: as §3
Experiment [11] has as its system Nucleic Acid. In words: Binding affinity to DNA 5'-d GCG TAC AP CAT GCG-3' 3'-d CGC ATG C GTA CGC-5' assessed as melting temperature pretreated for 5 mins in presence of 100 mM NaCl. A digest of the protocol:
as §3

Experiment [12] deals with Nucleic Acid. In words: Binding affinity to DNA 5'-d GCG TAC AP CAT GCG-3' 3'-d CGC ATG A GTA CGC-5' assessed as melting temperature pretreated for 5 mins in presence of 100 mM NaCl. A digest of the protocol:
as §3

Each structure is given as a SMILES string.

For `NCCCNCCCNCCCn1ccc(=O)[nH]c1=O`, the Tm worked out at 32.1 °C in the experiment on Nucleic Acid [1], 33.9 °C with Nucleic Acid [3], 39.1 °C with Nucleic Acid [5] and 36.4 °C with Nucleic Acid [8]. Also, the Ka with Nucleic Acid [2] turned out to be 0.001 ×10⁶ /M; in the experiment with Nucleic Acid [4] it was 0.027 ×10⁶ /M; in the experiment with Nucleic Acid [6] it was 0.045 ×10⁶ /M; with Nucleic Acid [7], 0.022 ×10⁶ /M.

Regarding `NCCCNCCCNCCCn1ccc(N)nc1=O`, the Tm in the experiment with Nucleic Acid [1] is 32.6 °C; with Nucleic Acid [3], 32.4 °C; in the experiment on Nucleic Acid [5], 35.2 °C; in the experiment with Nucleic Acid [8] it was 40.5 °C. Further, the Ka was found to be 0.039 ×10⁶ /M in the experiment with Nucleic Acid [2], 0.001 ×10⁶ /M in the experiment on Nucleic Acid [4], 0.002 ×10⁶ /M in the experiment on Nucleic Acid [6] and 0.002 ×10⁶ /M with Nucleic Acid [7].

As to `NCCCNCCCNCCCn1cnc2c(N)ncnc21`, the Ka in the experiment with Nucleic Acid [2] amounted to 0.087 ×10⁶ /M; in the experiment with Nucleic Acid [4], 3.9 ×10⁶ /M; with Nucleic Acid [6], 0.057 ×10⁶ /M; in the experiment on Nucleic Acid [7], 0.01 ×10⁶ /M. In addition, the Tm came to 43.7 °C in the experiment with Nucleic Acid [9], 40.8 °C in the experiment on Nucleic Acid [10], 34.6 °C with Nucleic Acid [11] and 40.4 °C in the experiment with Nucleic Acid [12].

`NCCCNCCCN`: the Ka with Nucleic Acid [4] was less than 0.001 ×10⁶ /M.

In the case of `NCCCNCCCNCCCn1cnc2c(=O)[nH]c(N)nc21`, the Ka in the experiment on Nucleic Acid [2] was 0.047 ×10⁶ /M; in the experiment with Nucleic Acid [4], 0.08 ×10⁶ /M; with Nucleic Acid [6], 0.016 ×10⁶ /M; in the experiment on Nucleic Acid [7], 6.3 ×10⁶ /M. The Tm with Nucleic Acid [9] was determined as 38.1 °C; in the experiment with Nucleic Acid [10], 40.9 °C; in the experiment with Nucleic Acid [11], 40.8 °C; in the experiment on Nucleic Acid [12], 40.4 °C.

As for `Cc1cn(CCCNCCCNCCCN)c(=O)[nH]c1=O`, the Tm with Nucleic Acid [1] stood at 33.8 °C; in the experiment on Nucleic Acid [3], 35.5 °C; in the experiment on Nucleic Acid [5], 39.2 °C; in the experiment on Nucleic Acid [8] it was 37.8 °C. For the same compound, the Ka with Nucleic Acid [2] is 0.043 ×10⁶ /M; in the experiment with Nucleic Acid [4], 0.053 ×10⁶ /M; with Nucleic Acid [6], 0.222 ×10⁶ /M; in the experiment with Nucleic Acid [7], 0.063 ×10⁶ /M.
